# Data from ChEMBL document CHEMBL1128450, “Mononucleoside phosphotriester derivatives with S-acyl-2-thioethyl bioreversible phosphate-protecting groups: intracellular delivery of 3'-azido-2',3'-dideoxythymidine 5'-monophosphate” (J Med Chem, 1995).
# Values joined by “and” are separate entries in the source; they are usually repeats but may differ in a detail not shown here. Equal values may be shown once.
# Tested on: not listed separately
# Experiment: Selectivity Index measured as the ratio of CC50(CEM/TK) to EC50(CEM/TK).
# Format: functional
# Settings: not given
row,Structure (SMILES),Selectivity index
1,Cc1cn(C2CC(N=[N+]=[N-])C(COP(=O)(OCCSC(=O)c3ccccc3)OCCSC(=O)c3ccccc3)O2)c(=O)[nH]c1=O (stereo not given),> 4

# Tested on: not listed separately
# Experiment: Selectivity Index measured as the ratio of CC50(CEM-SS) to EC50(CEM-SS).
# Format: functional
# Settings: not given
row,Structure (SMILES),Selectivity index
1,Cc1cn([C@H]2C[C@H](N=[N+]=[N-])[C@@H](CO)O2)c(=O)[nH]c1=O [ZIDOVUDINE],> 17300
2,Cc1cn(C2CC(N=[N+]=[N-])C(COP(=O)(OCCSC(=O)c3ccccc3)OCCSC(=O)c3ccccc3)O2)c(=O)[nH]c1=O (stereo not given),> 8

# Tested on: CEM-SS
# Experiment: Antiviral activity in CEM-SS cell line infected with HIV-1 and cytotoxic concentration required to reduce the viability of uninfected cells by 50%
# Format: functional
# Settings: Homo sapiens
# Procedure, shortened: (§1)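 Uninfected cells were exposed to compound for 5 days, and viability was read by colorimetric MTT test. Values average at least three separate experiments.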
row,Structure (SMILES),CC50 [nM]
1,Cc1cn([C@H]2C[C@H](N=[N+]=[N-])[C@@H](CO)O2)c(=O)[nH]c1=O [ZIDOVUDINE],> 100000
2,Cc1cn(C2CC(N=[N+]=[N-])C(COP(=O)(OCCSC(=O)c3ccccc3)OCCSC(=O)c3ccccc3)O2)c(=O)[nH]c1=O (stereo not given),> 1000

# Tested on: MT4
# Experiment: Antiviral activity in MT-4 cell line infected with HIV-1 and cytotoxic concentration required to reduce the viability of uninfected cells by 50%
# Format: functional
# Settings: Homo sapiens
# Procedure, shortened: as §1
row,Structure (SMILES),CC50 [nM]
1,Cc1cn([C@H]2C[C@H](N=[N+]=[N-])[C@@H](CO)O2)c(=O)[nH]c1=O [ZIDOVUDINE],75000
2,Cc1cn(C2CC(N=[N+]=[N-])C(COP(=O)(OCCSC(=O)c3ccccc3)OCCSC(=O)c3ccccc3)O2)c(=O)[nH]c1=O (stereo not given),> 1000

# Tested on: MT4
# Experiment: Antiviral activity in MT-4 cell line infected with HIV-1 and Concentration required to inhibit the replication of HIV-1 by 50% was determined
# Format: functional, cell-based
# Settings: Homo sapiens
# Procedure, shortened: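 HIV-1 IIIB at 50 TCID50 adsorbed to MT-4 cells for 30 min, followed by two washes and 5 days of culture with graded compound concentrations. Protection from virus-induced cytopathogenicity was read by MTT reduction to formazan. EC50 was taken from a median effect plot, averaging at least three separate experiments.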
row,Structure (SMILES),EC50 [nM]
1,Cc1cn([C@H]2C[C@H](N=[N+]=[N-])[C@@H](CO)O2)c(=O)[nH]c1=O [ZIDOVUDINE],17
2,Cc1cn(C2CC(N=[N+]=[N-])C(COP(=O)(OCCSC(=O)c3ccccc3)OCCSC(=O)c3ccccc3)O2)c(=O)[nH]c1=O (stereo not given),76

# Tested on: CEM/TK- (Homo sapiens)
# Experiment: Antiviral activity in CEM/TK cell line infected with HIV-1 and cytotoxic concentration required to reduce the viability of uninfected cells by 50%
# Settings: not given
row,Structure (SMILES),CC50 [nM]
1,Cc1cn([C@H]2C[C@H](N=[N+]=[N-])[C@@H](CO)O2)c(=O)[nH]c1=O [ZIDOVUDINE],> 100000
2,Cc1cn(C2CC(N=[N+]=[N-])C(COP(=O)(OCCSC(=O)c3ccccc3)OCCSC(=O)c3ccccc3)O2)c(=O)[nH]c1=O (stereo not given),> 1000

# Tested on: CEM/TK- (Homo sapiens)
# Experiment: Antiviral activity in CEM/TK cell line infected with HIV-1 and Concentration required to inhibit the replication of HIV-1 by 50% was determined
# Settings: not given
row,EC50 [nM],Structure (SMILES)
1,> 100000,Cc1cn([C@H]2C[C@H](N=[N+]=[N-])[C@@H](CO)O2)c(=O)[nH]c1=O [ZIDOVUDINE]
2,320,Cc1cn(C2CC(N=[N+]=[N-])C(COP(=O)(OCCSC(=O)c3ccccc3)OCCSC(=O)c3ccccc3)O2)c(=O)[nH]c1=O (stereo not given)

# Tested on: not listed separately
# Experiment: Half life evaluated in Total Cell Extract(TCE).
# Format: ADME
# Settings: not given
# Procedure, shortened: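 Compounds at 5 × 10⁻⁵ M initial were incubated at 37 °C in total cell extract from CEM-SS cells. Crude aliquots were analysed by on-line precolumn-cleaning HPLC, with and without ion-pairing reagent, on a C18 column using an ammonium acetate/acetonitrile gradient, with areas read at 266 nm. Half-lives came from pseudo-first-order rate constants fitted to kinetic models by exponential regression.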
row,Structure (SMILES),T1/2 [h]
1,Cc1cn([C@H]2C[C@H](N=[N+]=[N-])[C@@H](COP(=O)(O)O)O2)c(=O)[nH]c1=O [AZIDOTHYMIDINE MONOPHOSPHATE],4

# Same assay, conditions: total cell extract (TCE)
row,half-life [h],Structure (SMILES)
1,< 0.0833,CC(=O)SCCOP(=O)(O)OCC1OC(n2cc(C)c(=O)[nH]c2=O)CC1N=[N+]=[N-] (stereo not given)
2,7.2,Cc1cn(C2CC(N=[N+]=[N-])C(COP(=O)(O)OCCSC(=O)C(C)(C)C)O2)c(=O)[nH]c1=O (stereo not given)
3,7.1,Cc1cn(C2CC(N=[N+]=[N-])C(COP(=O)(O)OCCSC(=O)C(C)C)O2)c(=O)[nH]c1=O (stereo not given)

row,Structure (SMILES),half-life [h]
1,Cc1cn([C@H]2C[C@H](N=[N+]=[N-])[C@@H](COP(=O)(O)O)O2)c(=O)[nH]c1=O [AZIDOTHYMIDINE MONOPHOSPHATE],4

# Tested on: not listed separately
# Experiment: Half life evaluated in Culture Medium(CM)
# Format: ADME
# Settings: not given
# Procedure, shortened: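 Compounds at 5 × 10⁻⁵ M initial were incubated at 37 °C in RPMI 1640 with 10% heat-inactivated fetal calf serum. Crude aliquots were analysed by on-line ISRP precolumn-cleaning HPLC, with and without tetrabutylammonium ion-pairing, on a C18 column using an ammonium acetate pH 6.0/acetonitrile gradient. Species were quantified from peak areas at 266 nm. Half-lives were derived from pseudo-first-order rate constants fitted by mono- or polyexponential regression.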
row,Structure (SMILES),T1/2
1,Cc1cn([C@H]2C[C@H](N=[N+]=[N-])[C@@H](COP(=O)(O)O)O2)c(=O)[nH]c1=O [AZIDOTHYMIDINE MONOPHOSPHATE],72 h and 67 h

# Same assay, conditions: culture medium (CM)
row,half-life [h],Structure (SMILES)
1,8.9,CC(=O)SCCOP(=O)(O)OCC1OC(n2cc(C)c(=O)[nH]c2=O)CC1N=[N+]=[N-] (stereo not given)
2,21.3,Cc1cn(C2CC(N=[N+]=[N-])C(COP(=O)(O)OCCSC(=O)C(C)(C)C)O2)c(=O)[nH]c1=O (stereo not given)
3,12.3,Cc1cn(C2CC(N=[N+]=[N-])C(COP(=O)(O)OCCSC(=O)C(C)C)O2)c(=O)[nH]c1=O (stereo not given)

row,Structure (SMILES),half-life [h]
1,Cc1cn([C@H]2C[C@H](N=[N+]=[N-])[C@@H](COP(=O)(O)O)O2)c(=O)[nH]c1=O [AZIDOTHYMIDINE MONOPHOSPHATE],50

# Tested on: CEM-SS
# Experiment: Antiviral activity in CEM-SS cell line infected with HIV-1 and Concentration required to inhibit the replication of HIV-1 by 50% was determined
# Format: functional, cell-based
# Settings: Homo sapiens
# Procedure, shortened: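 Cells infected with HIV-LAI at 100 TCID50 for 30 min, washed twice, then cultured with a range of compound concentrations for 5 days (6 days for CEM/TK⁻). Virus production was read as reverse transcriptase activity in the culture supernatant. EC50 was taken from a median effect plot of the dose–effect data, averaging at least three separate experiments.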
row,EC50 [nM],Structure (SMILES)
1,6,Cc1cn([C@H]2C[C@H](N=[N+]=[N-])[C@@H](CO)O2)c(=O)[nH]c1=O [ZIDOVUDINE]
2,125,Cc1cn(C2CC(N=[N+]=[N-])C(COP(=O)(OCCSC(=O)c3ccccc3)OCCSC(=O)c3ccccc3)O2)c(=O)[nH]c1=O (stereo not given)
